The record followed here is ChEMBL document CHEMBL1150929, “Synthesis and cytotoxic activity of pyranocoumarins of the seselin and xanthyletin series” (J Nat Prod, 1998).

Structures are written as SMILES. Activity calls are given as the source filed them. The calls are words filed in the database; no cut-off is given here.

The first experiment relates to L1210. The experiment in a line: Cytotoxicity against mouse L1210 cells after 48 hrs by […] assay. The format is functional, cell-based. The following applies: L1210, 48 h. The procedure, abridged:
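L1210 cells grown in RPMI 1640 plus 10% fetal calf serum, 2 mM L-glutamine, penicillin/streptomycin, 10 mM HEPES (pH 7.4); exposed 48 h to nine serial drug dilutions in triplicate; microculture tetrazolium read-out; IC50 = concentration halving optical density versus untreated controls; mean of 2 independent experiments.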
Broadly, the IC50 is the concentration at which inhibition is half-maximal. The compound `CC(=O)O[C@H]1c2c(ccc3ccc(=O)oc23)OC(C)(C)[C@H]1OC(C)=O` (racemic) returned an IC50 of over 100 µM. Still for that read-out and setting: in the case of `CC(=O)O[C@H]1c2c(ccc3ccc(=O)oc23)OC(C)(C)[C@@H]1Br` (racemic) it was 60.3 µM; in that of `CC1(C)Oc2cc3oc(=O)ccc3cc2[C@@H](O)[C@@H]1Br` (racemic), over 100 µM; in that of `CC(=O)O[C@@H]1c2cc3ccc(=O)oc3cc2OC(C)(C)[C@@H]1OC(C)=O` (racemic), over 100 µM. `CC1(C)Oc2cc3oc(=O)ccc3cc2[C@@H](O)[C@H]1O` (racemic) gave a 50% inhibitory concentration (IC50) of over 100 µM. Still for that read-out and setting: for `CC(=O)OC1CC(C)(C)Oc2cc3oc(=O)ccc3cc21` (racemic) the value was 5 µM; for `CC1(C)CC(OC(=O)c2ccccc2)c2c(ccc3ccc(=O)oc23)O1` (racemic), 30.9 µM; for `CC1(C)CC(OC(=O)c2ccccc2)c2cc3ccc(=O)oc3cc2O1` (racemic), 90.1 µM. Still for that read-out and setting: in the case of `CC1(C)CC(OC(=O)NCCCl)c2c(ccc3ccc(=O)oc23)O1` (racemic) it was 67.2 µM; in that of `CC1(C)Oc2ccc3ccc(=O)oc3c2[C@H](OC(=O)c2ccccc2)[C@H]1Br` (racemic), 10.3 µM; in that of `CC1(C)Oc2ccc3ccc(=O)oc3c2[C@H](O)[C@@H]1O` (racemic), over 100 µM. On the same count and under the same terms, in the case of `CC(=O)O[C@@H]1c2cc3ccc(=O)oc3cc2OC(C)(C)[C@H]1Br` (racemic) it was over 100 µM. In turn, `CC1(C)CC(O)c2cc3ccc(=O)oc3cc2O1` (racemic) came in with a 50% inhibitory concentration (IC50) of 6.5 µM.

`CC1(C)CC(O)c2c(ccc3ccc(=O)oc23)O1` (racemic): the IC50 was 0.9 µM.

The compound `CC(=O)OC1CC(C)(C)Oc2ccc3ccc(=O)oc3c21` (racemic) yielded a 50% inhibitory concentration (IC50) of 24.7 µM. Turning to `CC1(C)Oc2ccc3ccc(=O)oc3c2[C@H](O)[C@H]1Br` (racemic), the half-maximal inhibitory concentration (IC50) was over 100 µM. The same measure, in the same setting: for `CC1(C)Oc2cc3oc(=O)ccc3cc2[C@@H](OC(=O)c2ccccc2)[C@@H]1Br` (racemic) the value was 36.5 µM.

The next experiment concerns L1210. Description: Cell cycle arrest in mouse L1210 cells by accumulation at G1 phase after 21 hrs by flow cytometry.
Conditions: not given
The experiment is classed as functional, cell-based. In general terms: A flow cytometer gives signals particle by particle.
With `CC(=O)OC1CC(C)(C)Oc2cc3oc(=O)ccc3cc21` (racemic), the result was inactive. Still for that read-out and setting: for `CC1(C)CC(O)c2cc3ccc(=O)oc3cc2O1` (racemic) the value was “inactive”; for `CC1(C)CC(O)c2c(ccc3ccc(=O)oc23)O1` (racemic), “inactive”.
